73 sequences from the array DNA melting data of Ke et al. (doi:10.1101/2024.01.08.574731) can be followed below.

Data set [1] can be described thus: folding enthalpy; higher = less favourable; fluorescence melt of hairpins on a sequencing array, two-state fit. To be noted: sodium 0.088 M. In a few lines:
(§1)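 Library hairpins on a sequenced MiSeq flow cell carried annealed Cy3 and quencher oligos, and their Cy3 fluorescence was imaged in 50 mM Na-HEPES pH 8.0 with 25 mM NaCl, in 2.5 °C steps up to 60 °C. Signals were normalised to Cy3 before quenching and to control constructs. Melting temperature and folding enthalpy were obtained from bootstrapped two-state fits, combined by inverse-variance weighting across four replicates, and the fitted temperatures were then raised by 9.35 °C to match UV melts.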

The nature of data set [2]: melting temperature; fluorescence melt of hairpins on a sequencing array, two-state fit, raised by 9.35 °C to match UV melts. As to conditions: sodium 0.088 M. In a few lines: as §1

For the sequence GGGAGCGGAAACACCCCC (((.(.(....).).))), the folding enthalpy in data set [1] is -16 kcal/mol. Further, the Tm in data set [2] was 28.2 °C.
The like results for GGGAGCTCGAAAGAGCCC (((..(((....)))))) were, in that order, -11.2 kcal/mol and 57.2 °C.
Turning to GGGAGGCGAAAGCCCCC (((.(((....)))))), the folding enthalpy in data set [1] was -19.2 kcal/mol. Besides, in data set [2], the Tm was 66.3 °C.
The like results for GGGAGGGCGAAAGCCCCC (((..(((....)))))) were, in that order, -10.6 kcal/mol and 55.3 °C.
The like results for GGGAGGGGAAACCCCCCC (((.(((....))).))) were, in that order, -38.7 kcal/mol and 53.3 °C.
For GGGAGGGGAAACCCTCTC (.(((((....))))).) the same measures were -20.2 kcal/mol and 52.2 °C.
In the case of GGGAGGGGAAACCTTCCC ((((.((....)).)))), the folding enthalpy in data set [1] was -25.1 kcal/mol. In addition, the Tm in data set [2] was 50 °C.
The like results for GGGAGGGGAAACTCTCCC (((((.(....).))))) were, in that order, -31.4 kcal/mol and 52 °C.
The like results for GGGAGTCGAAAGACCCC (((.(((....)))))) were, in that order, -32.7 kcal/mol and 56.7 °C.
In the case of GGGAGTGGAAACACCCCC (((.(((....))).))), the folding enthalpy in data set [1] was -19 kcal/mol. The Tm in data set [2] was 49.2 °C.
For GGGATACGAAAGTAACCC (((.(((....))).))) the same measures were -31.1 kcal/mol and 51.7 °C.
On to GGGATAGCGAAAGCTCCC (((..(((....)))))), for which the folding enthalpy in data set [1] was -21.8 kcal/mol. Also, the Tm in data set [2] is 50.1 °C.
The like results for GGGATAGGAAACCATCCC (((((.(....).))))) were, in that order, -30.9 kcal/mol and 43.3 °C.
The like results for GGGATCCGAAAGGAACCC (((.(((....))).))) were, in that order, -46.3 kcal/mol and 56.7 °C.
As for GGGATCGAAAGATGACCC ((((((....)))..))), the folding enthalpy in data set [1] was -27.8 kcal/mol. Besides, the Tm in data set [2] was determined as 33.6 °C.
For GGGATCGAAAGATTACCC ((((((....)))..))) the same measures were -17.4 kcal/mol and 32.4 °C.
For GGGATCGGAAACAATCCC (((((.(....).))))) the same measures were -30.9 kcal/mol and 40.6 °C.
The like results for GGGATGAAAATCCC (((((....))))) were, in that order, -28.8 kcal/mol and 56.5 °C.
As for GGGATGGGAAACCATTCC ((.((((....)))).)), the folding enthalpy in data set [1] was -31.1 kcal/mol. For the same sequence, the Tm in data set [2] was 50.2 °C.
Take GGGATGGGAAACCGTCTC (.((.((....)).)).): the folding enthalpy in data set [1] is -26.1 kcal/mol. Besides, the Tm in data set [2] came to 36.6 °C.
For GGGATGTCGAAAGACCCC (((..(((....)))))) the same measures were -18.8 kcal/mol and 44.9 °C.
For GGGATTGAAAAATCCC ((((((....)))))), the folding enthalpy in data set [1] is -43.6 kcal/mol. Moreover, in data set [2], the Tm was found to be 55.8 °C.
For GGGATTGCGAAAGCACCC (((..(((....)))))) the same measures were -14.5 kcal/mol and 41.2 °C.
Turning to GGGATTGGAAACAATTCC ((.((((....)))).)), in data set [1], the folding enthalpy was -34 kcal/mol. In addition, the Tm in data set [2] came out at 46.5 °C.
For GGGATTGGAAACGATCCC (((((.(....).))))) the same measures were -43.8 kcal/mol and 51.9 °C.
The like results for GGGATTTCGAAAGAACCC (((..(((....)))))) were, in that order, -22.6 kcal/mol and 30.3 °C.
For GGGCAACCGAAAGGTCCC (((..(((....)))))) the same measures were -16.3 kcal/mol and 44 °C.
GGGCAAGCGAAAGCTCCC (((..(((....)))))): the folding enthalpy in data set [1] is -19 kcal/mol. For the same sequence, in data set [2], the Tm was 44.6 °C.
For GGGCAAGGAAACCTGCCC (((((.(....).))))) the same measures were -37.7 kcal/mol and 57.5 °C.
The like results for GGGCAAGGAAACTCGCCC ((((.((....)).)))) were, in that order, -31.1 kcal/mol and 50.7 °C.
Consider GGGCAAGGAAACTTGCTC (.(((((....))))).), for which the folding enthalpy in data set [1] was -27.9 kcal/mol. In data set [2], the Tm was found to be 52.7 °C.
As to GGGCACCGAAAGGTACCC (((.(((....))).))), in data set [1], the folding enthalpy is -35.1 kcal/mol. The Tm in data set [2] was 56.7 °C.
The like results for GGGCACCGAAAGGTTCCC (((.(((....))).))) were, in that order, -32.4 kcal/mol and 52.5 °C.
As to GGGCACGAAAGTGAACCC ((((((....)))..))), in data set [1], the folding enthalpy is -16.6 kcal/mol. The Tm in data set [2] amounted to 51.7 °C.
The like results for GGGCACGAAAGTGCACCC ((((((....)))..))) were, in that order, -10.8 kcal/mol and 58.2 °C.
For GGGCACGAAAGTGGTCCC ((((((....)))..))) the same measures were -17.5 kcal/mol and 52.5 °C.
For GGGCACGAAAGTGTGCCC ((((((....)))..))) the same measures were -27.1 kcal/mol and 64.5 °C.
On to GGGCACGGAAACACGCCC ((((..(....)..)))), for which the folding enthalpy in data set [1] was -30.7 kcal/mol. In addition, the Tm in data set [2] is 46.2 °C.
Take GGGCAGCGAAAGCTCCC (((.(((....)))))): in data set [1], the folding enthalpy is -20.3 kcal/mol. In addition, in data set [2], the Tm worked out at 57.3 °C.
For GGGCATCGAAAGATCCCC (((.(((....))).))) the same measures were -19.4 kcal/mol and 48.9 °C.
The like results for GGGCATGGAAACATGCTC (.(((((....))))).) were, in that order, -30.1 kcal/mol and 55.4 °C.
For GGGCCAGGAAACTAGCCC ((((.((....)).)))) the same measures were -27.3 kcal/mol and 48.6 °C.
In the case of GGGCCCGAAAGGGATCCC ((((((....)))..))), in data set [1], the folding enthalpy is -14.9 kcal/mol. The Tm in data set [2] was 56.6 °C.
As to GGGCCCGGAAACGAGCCC ((((.((....)).)))), the folding enthalpy in data set [1] was -47.5 kcal/mol. Besides, in data set [2], the Tm is 57.5 °C.
As to GGGCCGCGAAAGCGCCCC (((.(((....))).))), the folding enthalpy in data set [1] is -12.4 kcal/mol. For the same sequence, in data set [2], the Tm was 68.8 °C.
The like results for GGGCCGGGAAACTGGCCC (((((.(....).))))) were, in that order, -31.9 kcal/mol and 68.9 °C.
The like results for GGGCCTCCGAAAGGACCC (((..(((....)))))) were, in that order, -21.2 kcal/mol and 50.1 °C.
The like results for GGGCCTGGAAACAGGCTC (.(((((....))))).) were, in that order, -15.9 kcal/mol and 61.6 °C.
Consider GGGCGAACGAAAGTTCCC (((..(((....)))))), for which the folding enthalpy in data set [1] was -15.4 kcal/mol. Further, the Tm in data set [2] was determined as 45.2 °C.
Consider GGGCGACGAAAGTCACCC (((.(((....))).))), for which the folding enthalpy in data set [1] is -43.3 kcal/mol. For the same sequence, the Tm in data set [2] is 61.8 °C.
The like results for GGGCGCACGAAAGTGCCC (((..(((....)))))) were, in that order, -12.1 kcal/mol and 57 °C.
Consider GGGCGCGAAAGCGAGCCC ((((((....)))..))), for which the folding enthalpy in data set [1] was -16.7 kcal/mol. For the same sequence, the Tm in data set [2] was 66.2 °C.
The like results for GGGCGCGAAAGCGATCCC ((((((....)))..))) were, in that order, -14.3 kcal/mol and 58.5 °C.
The like results for GGGCGCGAAAGCGCACCC ((((((....)))..))) were, in that order, -9.21 kcal/mol and 66.3 °C.
As for GGGCGCGAAAGCGGTCCC ((((((....)))..))), the folding enthalpy in data set [1] is -11.7 kcal/mol. Besides, the Tm in data set [2] came to 63.8 °C.
For GGGCGGTCGAAAGACCCC (((..(((....)))))) the same measures were -15.3 kcal/mol and 53.9 °C.
For GGGCGTCCGAAAGGACCC (((..(((....)))))) the same measures were -13.9 kcal/mol and 57.8 °C.
The like results for GGGCGTGGAAACACACCC (((.(((....))).))) were, in that order, -40.7 kcal/mol and 51.8 °C.
On to GGGCGTGGAAACATGCCC ((((.((....)).)))), for which, in data set [1], the folding enthalpy was -42.9 kcal/mol. In addition, the Tm in data set [2] is 63.1 °C.
For GGGCTACGAAAGTAACCC (((.(((....))).))) the same measures were -36.6 kcal/mol and 52 °C.
The like results for GGGCTACGAAAGTACCC (((.(((....)))))) were, in that order, -34.9 kcal/mol and 49.6 °C.
For GGGCTAGGAAACTGGTCC ((.(.((....)).).)), in data set [1], the folding enthalpy was -33.6 kcal/mol. Also, the Tm in data set [2] was determined as 41 °C.
The like results for GGGCTCGAAAGAGAGCCC ((((((....)))..))) were, in that order, -35.3 kcal/mol and 66.2 °C.
The like results for GGGCTCGAAAGAGCGCCC ((((((....)))..))) were, in that order, -10.7 kcal/mol and 56.6 °C.
The like results for GGGCTCGAAAGAGTTCCC ((((((....)))..))) were, in that order, -21 kcal/mol and 43.5 °C.
As for GGGCTCGGAAACAAGCCC (((((.(....).))))), the folding enthalpy in data set [1] was -28.1 kcal/mol. Further, the Tm in data set [2] came out at 51.4 °C.
For GGGCTCGGAAACGAACCC (((.(((....))).))) the same measures were -46.9 kcal/mol and 51 °C.
The like results for GGGCTGCGAAAGCATCCC (((.(((....))).))) were, in that order, -34.5 kcal/mol and 55.2 °C.
For GGGCTGGCGAAAGCCCCC (((..(((....)))))) the same measures were -12.9 kcal/mol and 52.1 °C.
On to GGGCTTTCGAAAGAACCC (((..(((....)))))), for which the folding enthalpy in data set [1] was -40 kcal/mol. Also, the Tm in data set [2] was determined as 35.7 °C.
The like results for GGGGAACGAAAGTTTCCC (((.(((....))).))) were, in that order, -36.8 kcal/mol and 61.1 °C.
The like results for GGGGACCCGAAAGGGCCC (((..(((....)))))) were, in that order, -16.4 kcal/mol and 62.3 °C.
With GGGGACGAAAGTCATCCC ((((((....)))..))), the folding enthalpy in data set [1] was -12.6 kcal/mol. Besides, in data set [2], the Tm was found to be 45.6 °C.
